Bioassay records from PubChem BioAssay.
FXIa inh – blocks human coagulation factor XIa protease activity; P03951; purified FXIa, Boc-Glu-Ala-Arg-AMC fluorogenic substrate; inhibition, % at 5 µM; actives 0.14% (n = 220,000);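 active = inhibition of at least 40%; inactive = inhibition below 40%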;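 note: fluorescence of freed AMC excited at 355 nm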
Wee1 stabilizer – human Wee1 degradation inhibition, primary screen; P30291; AID 1321; actives 1.2% (n = 220,000); reporter increase, % at 5 µM; HeLa Luc-Wee1K328M stability, luciferase luminescence; 100% = proteasome inhibitor MG132 effect;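 active = activation above the mean of all tested compounds plus 3 SD, set per screening run, cut at about 8.8% in these data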;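 note: cells exposed to compound for 20 h before luminescence read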
hK5 inh – inhibitors of human kallikrein 5; inhibition, % at 5 µM; Q9Y337; recombinant hK5, fluorogenic AMC substrate cleavage; actives 0.59% (n = 210,000);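 active = inhibition of 40% or more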
Target sequence (Q9Y337 67-293 limits assumed): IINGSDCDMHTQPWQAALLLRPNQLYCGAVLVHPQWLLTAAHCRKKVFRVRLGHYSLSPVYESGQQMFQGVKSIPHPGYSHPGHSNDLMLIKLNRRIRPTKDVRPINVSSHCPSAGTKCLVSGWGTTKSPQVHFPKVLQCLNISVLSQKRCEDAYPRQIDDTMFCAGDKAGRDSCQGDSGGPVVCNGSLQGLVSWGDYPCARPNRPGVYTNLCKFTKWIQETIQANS
FXIIa inh 1536 – blocks human coagulation factor XIIa protease activity; AID 800; actives 0.3% (n = 220,000); inhibition, % at 5 µM; purified FXIIa, Boc-QGR-AMC fluorogenic substrate, 2 h; in the data active = inhibition above about 40%
Thrombin inh – thrombin (human) inhibition; P00734; alpha-thrombin, Boc-VPR-AMC fluorogenic substrate cleavage; inhibition, % at 5 µM; actives 0.26% (n = 220,000);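 active = inhibition at or above 40%; inactive = inhibition below 40%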
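Material: human alpha-thrombin protein. Incubation: reaction at ambient temperature. Technique: fluorescence of released AMC, ex 355 nm, em 460 nm. Control set: no-compound enzyme wells and no-enzyme blanks. Also added: Boc-VPR-AMC substrate, 15 µM final. Buffer or medium: pH 7.5 Tris (50 mM) with NaCl 150 mM, Tween 20 0.05%.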
Wee1 stab conf – confirmation of human Wee1 degradation inhibitors; shares compounds with Wee1 stabilizer; HeLa Luc-Wee1K328M degradation, luminescence; vehicle 0%, proteasome-blocked wells 100%; activation, % at 5 µM; actives 4% (n = 1,100); AID 1410; in the data active = activation above about 8.9%
Of the large screens only hits and unclear results are named; the others gave an inactive call (follow-up assays come after a bar, where shown). Only some compounds are listed: those with a hit (about 2.2% of all), similar ones and a draw of the others.

Nc1[nH]c(N=NC(=O)c2ccccc2O)c2ccccc12	Wee1 stabilizer 14 | Wee1 stab conf inactive
O=C(Nc1ccccn1)c1csc2c1CCCC2	Wee1 stabilizer 18 | Wee1 stab conf inactive
N#C/C(=C\C=C\c1ccccc1)C(=O)NCc1cccnc1	none
COCCNC(=O)CN(CC1CCCO1)C(=O)CCC(=O)Nc1ccccn1 (stereo not given)	Wee1 stabilizer 11 | Wee1 stab conf inactive
COc1ccc(-n2nc([N+](=O)[O-])c(=NCCc3ccc(C)cc3)n2O)cc1	Wee1 stabilizer 25 | Wee1 stab conf inactive
COc1ccc(C2=NN(S(=O)(=O)c3ccccc3)C(c3ccccc3)C2)cc1 (stereo not given)	Wee1 stabilizer 11 | Wee1 stab conf inactive
Cc1cc(C)cc(N(CC(=O)Nc2cccc(C)n2)S(=O)(=O)c2c(C)noc2C)c1	none
Cc1ccc(CCNC(=O)CNC(=S)N(Cc2ccccc2)Cc2cccnc2)cc1	Wee1 stabilizer 15 | Wee1 stab conf inactive
CN(C)C(=O)C1CCC(=O)N1Cc1cccs1 (stereo not given)	none
CC1=CC(=C(C#N)C#N)C=C(C)N1CCC(C)C	none
CC(=O)N1c2ccccc2C2(O)N=C(C)SC12 (stereo not given)	none
O=C(c1ccccc1Cl)N1CCSCC1	Wee1 stabilizer 20 | Wee1 stab conf inactive
C=CCn1c(SCc2cc(=O)n3cc(C)ccc3n2)nnc1-c1ccc(F)cc1	Wee1 stabilizer 15 | Wee1 stab conf inactive
O=C(CSc1nnc(-c2cccc(S(=O)(=O)N3CCCC3)c2)n1-c1ccccc1)Nc1ccc(C(=O)O)cc1	none (no result: hK5 inh)
COc1cccc(N(CC(=O)N/N=C(\C)c2cccs2)S(C)(=O)=O)c1	Wee1 stabilizer 38 | Wee1 stab conf inactive
COC(=O)c1nc(-c2ccccc2)n[nH]1	none
Cn1c(SC/C=C/c2ccccc2)nnc1-c1ccco1	Wee1 stabilizer 12 | Wee1 stab conf inactive
Cc1ccc(S(=O)(=O)N2CCC(NC(=O)c3ccccc3)CC2)cc1	none
O=C(/C=C/c1cccnc1)/C=C/c1cccnc1	Wee1 stabilizer 18 | Wee1 stab conf 22
